This note sets out measurements from ChEMBL document CHEMBL1132602, “Identification of novel classes of protein kinase inhibitors using combinatorial peptide chemistry based on functional genomics knowledge” (J Med Chem, 1999).

Starred links: 1 amine or outer side, 2 acyl side, 3 side chain; linkers in the order of their positions; H or OH if unused. Non-standard residues stand in square brackets, D forms with d. Residues, ends and D or L forms follow the SMILES beside them. X1 = O=C(C1CCC(N[*:1])CC1)[*:2]

The target in one assay is CaM kinase II (Homo sapiens, UniProt Q13557+Q13555+Q13554+Q9UQM7). The assay is described as follows: Inhibitory activity against CaMPKII (Calcium/calmodulin-dependent protein kinase type II). Type of assay: protein assay.
Assay [1] in a line: Ratio of the inhibitory concentrations against CaMPKII and MLCK. IC50 (CaMPKII ) / IC50 (MLCK). An outline of the steps: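 Ratio of IC50 values from the two radiometric assays, both with 0.2 mM [γ-32P]ATP and 20 μM peptide substrate. CaMPKII was activated with 30 μM CaM and 2 mM CaCl2 and run 8 min. Chicken gizzard MLCK was activated with 1 μM CaM and 5 μM CaCl2 and run 20 min. Both at 25 °C, IC50 from 15–85% activity regression.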

Assay [2] concerns the target Myosin light chain kinase, smooth muscle (Gallus gallus, UniProt P11799). The assay is described as follows: Inhibitory activity against MLCK (smooth muscle myosin light chain kinase).

Chain of Myosin light chain kinase, smooth muscle (P11799 whole entry): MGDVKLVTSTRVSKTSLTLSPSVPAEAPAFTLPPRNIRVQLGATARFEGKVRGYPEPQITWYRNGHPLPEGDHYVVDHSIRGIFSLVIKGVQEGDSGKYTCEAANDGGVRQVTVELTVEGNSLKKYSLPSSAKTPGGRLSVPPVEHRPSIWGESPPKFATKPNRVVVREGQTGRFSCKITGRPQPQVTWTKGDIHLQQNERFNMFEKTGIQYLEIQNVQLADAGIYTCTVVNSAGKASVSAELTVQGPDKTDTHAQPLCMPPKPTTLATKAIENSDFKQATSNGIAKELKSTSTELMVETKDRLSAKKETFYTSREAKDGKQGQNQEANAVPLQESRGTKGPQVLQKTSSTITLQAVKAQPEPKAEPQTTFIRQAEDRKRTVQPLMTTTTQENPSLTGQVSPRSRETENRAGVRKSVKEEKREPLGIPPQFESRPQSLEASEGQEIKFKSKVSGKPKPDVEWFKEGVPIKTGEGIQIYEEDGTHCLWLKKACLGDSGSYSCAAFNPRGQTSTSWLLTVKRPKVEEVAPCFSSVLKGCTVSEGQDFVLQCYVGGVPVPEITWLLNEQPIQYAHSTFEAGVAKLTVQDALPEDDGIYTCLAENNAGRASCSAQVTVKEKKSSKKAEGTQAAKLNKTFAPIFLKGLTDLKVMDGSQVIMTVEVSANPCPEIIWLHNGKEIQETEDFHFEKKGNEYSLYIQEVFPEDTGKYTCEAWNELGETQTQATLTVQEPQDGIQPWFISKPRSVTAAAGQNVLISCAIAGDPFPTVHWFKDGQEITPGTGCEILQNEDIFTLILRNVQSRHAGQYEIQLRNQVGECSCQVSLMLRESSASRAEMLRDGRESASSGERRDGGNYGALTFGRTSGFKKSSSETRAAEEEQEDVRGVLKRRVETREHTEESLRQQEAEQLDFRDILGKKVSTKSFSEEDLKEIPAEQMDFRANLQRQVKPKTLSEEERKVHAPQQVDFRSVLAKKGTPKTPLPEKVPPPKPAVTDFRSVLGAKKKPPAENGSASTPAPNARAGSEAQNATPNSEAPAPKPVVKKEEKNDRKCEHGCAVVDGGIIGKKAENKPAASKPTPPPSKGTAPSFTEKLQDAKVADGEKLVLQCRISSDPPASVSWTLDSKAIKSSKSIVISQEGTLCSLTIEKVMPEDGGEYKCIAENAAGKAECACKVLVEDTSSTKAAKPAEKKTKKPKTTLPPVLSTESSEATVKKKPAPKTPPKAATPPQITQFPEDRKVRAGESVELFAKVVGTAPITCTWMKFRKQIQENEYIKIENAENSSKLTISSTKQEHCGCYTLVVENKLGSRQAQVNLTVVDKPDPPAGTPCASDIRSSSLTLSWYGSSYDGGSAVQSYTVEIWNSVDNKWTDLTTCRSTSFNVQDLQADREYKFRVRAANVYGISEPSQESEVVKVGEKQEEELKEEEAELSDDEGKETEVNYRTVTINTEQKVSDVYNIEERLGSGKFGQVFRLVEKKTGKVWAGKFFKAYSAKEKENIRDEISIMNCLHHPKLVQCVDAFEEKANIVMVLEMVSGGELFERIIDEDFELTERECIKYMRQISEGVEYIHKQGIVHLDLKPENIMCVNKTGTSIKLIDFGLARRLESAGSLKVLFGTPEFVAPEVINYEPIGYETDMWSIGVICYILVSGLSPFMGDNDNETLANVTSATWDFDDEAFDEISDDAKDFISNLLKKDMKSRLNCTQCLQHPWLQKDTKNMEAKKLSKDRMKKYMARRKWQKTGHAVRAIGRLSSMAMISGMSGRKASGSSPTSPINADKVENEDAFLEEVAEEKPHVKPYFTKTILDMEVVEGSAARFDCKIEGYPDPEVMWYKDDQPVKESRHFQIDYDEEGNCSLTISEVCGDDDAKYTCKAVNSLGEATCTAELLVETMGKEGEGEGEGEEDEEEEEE

On to `NCCCC[C@H](NC(=O)[C@H](CCCN=C(N)N)NC(=O)[C@H](CCCN=C(N)N)NC(=O)[C@H](Cc1ccc(O)cc1)NC(=O)C1CCC(NC(=O)C2CCC(NC(=O)[C@H](CCCCN)NC(=O)[C@H](CCCCN)NC(=O)[C@@H](N)CCCN=C(N)N)CC2)CC1)C(N)=O` (stereo not given in full) (H-RKK[X1][X1]YRRK-NH2), for which, at CaM kinase II, the IC50 is > 200 µM. Further, in assay [1], the Ratio was > 67.

As to H-RKKYKLRRK-NH2, the IC50 was found to be 132 µM on CaM kinase II and 320 nM in assay [2]. Moreover, the Ratio in assay [1] was found to be 413.

In turn, H-RKKYKSRRK-NH2 [listing 1 of 2 here] returned an IC50 in assay [2] of 150 nM.

As for `NCCCC[C@H](NC(=O)[C@H](CCCN=C(N)N)NC(=O)[C@H](CCCN=C(N)N)NC(=O)C1CCC(NC(=O)C2CCC(NC(=O)[C@H](Cc3ccc(O)cc3)NC(=O)[C@H](CCCCN)NC(=O)[C@H](CCCCN)NC(=O)[C@@H](N)CCCN=C(N)N)CC2)CC1)C(N)=O` (stereo not given in full) (H-RKKY[X1][X1]RRK-NH2), the IC50 is > 200 µM on CaM kinase II and 110 nM in assay [2]. In addition, in assay [1], the Ratio was > 1820.

In assay [2], H-RKKYKNRRK-NH2 [listing 1 of 2 here] displayed a concentration for half-maximal inhibition (IC50) of 290 nM.

H-RKKYKNRRK-NH2 [listing 2 of 2 here]: on CaM kinase II, the IC50 was > 200 µM. In addition, the Ratio in assay [1] was > 690.

As to H-RKKYKERRK-NH2, the IC50 was > 200 µM on CaM kinase II and 870 nM in assay [2]. The Ratio in assay [1] was > 230.

Turning to `C[C@@H](O)[C@H](NC(=O)[C@H](CCCCN)NC(=O)[C@H](Cc1ccc(O)cc1)NC(=O)[C@H](CCCCN)NC(=O)[C@H](CCCCN)NC(=O)[C@@H](N)CCCN=C(N)N)C(=O)N[C@@H](CCCN=C(N)N)C(=O)N[C@@H](CCCN=C(N)N)C(=O)N[C@@H](CCCCN)C(N)=O`, the IC50 on CaM kinase II was > 200 µM; in assay [2] it was 730 nM.

Take `NCCCC[C@H](NC(=O)[C@H](CCCN=C(N)N)NC(=O)[C@H](CCCN=C(N)N)NC(=O)[C@H](Cc1ccc(O)cc1)NC(=O)C1CCC(NC(=O)[C@H](Cc2ccc(O)cc2)NC(=O)[C@H](CCCCN)NC(=O)[C@H](CCCCN)NC(=O)[C@@H](N)CCCN=C(N)N)CC1)C(N)=O` (stereo not given in full) (H-RKKY[X1]YRRK-NH2): the values for the IC50 (at CaM kinase II; in assay [2]) were > 200 µM and 40 nM, respectively. The Ratio in assay [1] was > 5000.

In turn, H-RKKYKGRRK-NH2 [listing 1 of 2 here] yielded an IC50 in assay [2] of 310 nM.

For H-RKKYKPRRK-NH2, the results for the IC50 (on CaM kinase II; in assay [2]) were > 200 µM and 120 nM, respectively. For the same compound, in assay [1], the Ratio is > 1670.

For H-RKKYKQRRK-NH2, the IC50 at CaM kinase II was > 200 µM; in assay [2] it was 300 nM. The Ratio in assay [1] was > 667.

Take H-RKKYKGRRK-NH2 [listing 2 of 2 here]: the IC50 at CaM kinase II was > 200 µM. Moreover, in assay [1], the Ratio was > 645.

In the case of H-RKKYKVRRK-NH2 [listing 1 of 2 here], on CaM kinase II, the IC50 is > 200 µM. The Ratio in assay [1] is > 556.

Consider H-RKKYKWRRK-NH2, for which the concentration for half-maximal inhibition (IC50) was found to be 26.7 µM on CaM kinase II and 200 nM in assay [2]. Moreover, in assay [1], the Ratio worked out at 134.

For H-RKKYKHRRK-NH2, the IC50 amounted to 16.2 µM on CaM kinase II and 290 nM in assay [2]. In addition, the Ratio in assay [1] was 56.

In turn, H-RKKYKMRRK-NH2 [listing 1 of 2 here] yielded an IC50 in assay [2] of 160 nM.

`N=C(N)NCCC[C@H](NC(=O)C1CCC(NC(=O)C2CCC(NC(=O)C3CCC(NC(=O)[C@H](CCCCN)NC(=O)[C@H](CCCCN)NC(=O)[C@@H](N)CCCNC(=N)N)CC3)CC2)CC1)C(=O)N[C@@H](CCCNC(=N)N)C(=O)N[C@@H](CCCCN)C(N)=O` (stereo not given in full) (H-RKK[X1][X1][X1]RRK-NH2): 20000 nM corresponded to half-maximal inhibition in assay [2] (IC50).

As to `NCCCC[C@H](NC(=O)[C@H](CCCN=C(N)N)NC(=O)[C@H](CCCN=C(N)N)NC(=O)C1CCC(NC(=O)C2CCC(NC(=O)C3CCC(NC(=O)[C@H](CCCCN)NC(=O)[C@H](CCCCN)NC(=O)[C@@H](N)CCCN=C(N)N)CC3)CC2)CC1)C(N)=O` (stereo not given in full) (H-RKK[X1][X1][X1]RRK-NH2), on CaM kinase II, the IC50 was > 200 µM. Besides, in assay [1], the Ratio is > 10.

For the compound H-RKKYKSRRK-NH2 [listing 2 of 2 here], on CaM kinase II, the IC50 is > 200 µM. Also, the Ratio in assay [1] was > 1330.

As for H-RKKYKMRRK-NH2 [listing 2 of 2 here], on CaM kinase II, the IC50 was > 200 µM. Also, the Ratio in assay [1] is > 1250.

As to `C[C@H](O)[C@H](NC(=O)[C@H](CCCCN)NC(=O)[C@H](Cc1ccc(O)cc1)NC(=O)[C@H](CCCCN)NC(=O)[C@H](CCCCN)NC(=O)[C@@H](N)CCCN=C(N)N)C(=O)N[C@@H](CCCN=C(N)N)C(=O)N[C@@H](CCCN=C(N)N)C(=O)N[C@@H](CCCCN)C(N)=O`, the Ratio in assay [1] was > 274.

For the compound `CC[C@@H](C)[C@H](NC(=O)[C@H](CCCCN)NC(=O)[C@H](Cc1ccc(O)cc1)NC(=O)[C@H](CCCCN)NC(=O)[C@H](CCCCN)NC(=O)[C@@H](N)CCCN=C(N)N)C(=O)N[C@@H](CCCN=C(N)N)C(=O)N[C@@H](CCCN=C(N)N)C(=O)N[C@@H](CCCCN)C(N)=O`, the Ratio in assay [1] is 359.

With H-RKKYKFRRK-NH2, the IC50 at CaM kinase II is > 200 µM; in assay [2], 150 nM. For the same compound, the Ratio in assay [1] is > 1330.

Consider H-RKKYKVRRK-NH2 [listing 2 of 2 here], for which inhibition in assay [2] was half-maximal at 360 nM (IC50).

Take H-RKKYKKRRK-NH2: the IC50 is > 200 µM on CaM kinase II and 220 nM in assay [2]. Also, the Ratio in assay [1] was > 909.

`N=C(N)NCCC[C@H](NC(=O)[C@H](CCCNC(=N)N)NC(=O)[C@H](Cc1ccc(O)cc1)NC(=O)C1CCC(NC(=O)C2CCC(NC(=O)[C@H](CCCCN)NC(=O)[C@H](CCCCN)NC(=O)[C@@H](N)CCCNC(=N)N)CC2)CC1)C(=O)N[C@@H](CCCCN)C(N)=O` (stereo not given in full) (H-RKK[X1][X1]YRRK-NH2) yielded an IC50 in assay [2] of 2970 nM.

Regarding H-RKKYKARRK-NH2, the IC50 on CaM kinase II was > 200 µM; in assay [2], 420 nM. Besides, in assay [1], the Ratio was > 476.

With `NCCCC[C@H](NC(=O)[C@H](CCCN=C(N)N)NC(=O)[C@H](CCCN=C(N)N)NC(=O)C1CCC(NC(=O)[C@H](CCCCN)NC(=O)[C@H](Cc2ccc(O)cc2)NC(=O)[C@H](CCCCN)NC(=O)[C@H](CCCCN)NC(=O)[C@@H](N)CCCN=C(N)N)CC1)C(N)=O` (stereo not given in full) (H-RKKYK[X1]RRK-NH2), the IC50 is > 200 µM at CaM kinase II and 270 nM in assay [2]. The Ratio in assay [1] is > 741.

As to `CC[C@H](C)[C@H](NC(=O)[C@H](CCCCN)NC(=O)[C@H](Cc1ccc(O)cc1)NC(=O)[C@H](CCCCN)NC(=O)[C@H](CCCCN)NC(=O)[C@@H](N)CCCNC(=N)N)C(=O)N[C@@H](CCCNC(=N)N)C(=O)N[C@@H](CCCNC(=N)N)C(=O)N[C@@H](CCCCN)C(N)=O`, the IC50 on CaM kinase II came out at 57.4 µM; in assay [2] it was 160 nM.

For `NCCCC[C@H](NC(=O)[C@H](CCCN=C(N)N)NC(=O)[C@H](CCCN=C(N)N)NC(=O)[C@H](Cc1ccc(O)cc1)NC(=O)[C@H](CCCCN)NC(=O)C1CCC(NC(=O)[C@H](CCCCN)NC(=O)[C@H](CCCCN)NC(=O)[C@@H](N)CCCN=C(N)N)CC1)C(N)=O` (stereo not given in full) (H-RKK[X1]KYRRK-NH2), the values for the IC50 (at CaM kinase II; in assay [2]) were > 200 µM and 1040 nM, respectively. In assay [1], the Ratio is > 192.

As to H-RKKYKYRRK-NH2, the IC50 is > 200 µM at CaM kinase II and 50 nM in assay [2]. In addition, in assay [1], the Ratio is > 4000.

Consider `NCCCC[C@H](NC(=O)[C@H](CCCN=C(N)N)NC(=O)[C@H](CCCN=C(N)N)NC(=O)C1CCC(NC(=O)[C@H](CCCCN)NC(=O)C2CCC(NC(=O)[C@H](CCCCN)NC(=O)[C@H](CCCCN)NC(=O)[C@@H](N)CCCN=C(N)N)CC2)CC1)C(N)=O` (stereo not given in full) (H-RKK[X1]K[X1]RRK-NH2), for which the IC50 at CaM kinase II was > 200 µM; in assay [2], 20000 nM. In addition, in assay [1], the Ratio is > 10.

As to H-RKKYKDRRK-NH2, the IC50 is > 200 µM on CaM kinase II and 610 nM in assay [2]. For the same compound, the Ratio in assay [1] was > 328.

Usually IC50 stands for the concentration at which inhibition is half-maximal.
